Assay results of several laboratories.
Lines come from different studies, so protocols differ.
MAOA: Amine oxidase [flavin-containing] A (MAOA, Homo sapiens, UniProt P21397)
GSR: Glutathione reductase, mitochondrial (GSR, Homo sapiens, UniProt P00390)
LDHA: L-lactate dehydrogenase A chain (LDHA, Homo sapiens, UniProt P00338)
PRMT3: Protein arginine N-methyltransferase 3 (PRMT3, Homo sapiens, UniProt O60678)
Rps6ka1: Ribosomal protein S6 kinase alpha-1 (Rps6ka1, Rattus norvegicus, UniProt Q63531)
Oprk1: Kappa-type opioid receptor (Oprk1, Rattus norvegicus, UniProt P34975)
ADRA1A: Alpha-1A adrenergic receptor (ADRA1A, Homo sapiens, UniProt P35348)
Faah: Fatty-acid amide hydrolase 1 (Faah, Rattus norvegicus, UniProt P97612)

Oc1cccc(Nc2nc(-c3ccc(F)cc3F)cs2)c1 — inhibition (Histamine H2 receptor (HRH2, Homo sapiens, UniProt P25021); cell-free assay; 10 µM): -33.9%
O=C(Nc1cc(F)ccc1[N+](=O)[O-])c1cc(Cl)ccc1O — inhibition (MAOA; enzyme activity, inhibitor; 1 µM, 20 min): 8%
CC(C)CCN[C@@H]1C[C@@H](c2ccc(Cl)c(Cl)c2)c2ccccc21 (relative stereo) — inhibition (GSR; enzyme activity, inhibitor; 25 µM): < 12%
COC(=O)CN=c1scc(-c2ccccc2)n1-c1ccc(C)cc1 — inhibition (LDHA; enzyme activity, inhibitor, fluorescence; 100 µM, pH 7.2): 52%
N=C(NCCCSC[C@H]1O[C@@H](n2cnc3c(NCCCc4ccccc4)ncnc32)[C@H](O)[C@@H]1O)NCc1ccccc1 — inhibition (PRMT3; enzyme activity, inhibitor, fluorescence; 10 µM): -4.37%
COc1cc(/C=C/C(=O)N2CCc3ccccc3C2)ccc1OCc1ccccc1 — inhibition (MAOA; enzyme activity, inhibitor, fluorescence; 62.5 µM): 20.6%
CN1CC(Oc2cnc(C#N)cc2-c2ccn3nc(NC(=O)C4CC4)cc3c2)C1 — inhibition (Cyclin-dependent kinase-like 2 (CDKL2, Homo sapiens, UniProt Q92772); enzyme activity, inhibitor; 1 µM): -18%
COc1cc(NC(C)=O)c(Cl)cc1C(=O)Nc1nccs1 — inhibition (Vasoactive intestinal polypeptide receptor 1 (VIPR1, Homo sapiens, UniProt P32241); cell-free assay; 10 µM): -13.5%
Cc1cc([N+](=O)[O-])ccc1NC(=O)c1ccc2c(c1)OCO2 — inhibition (MAOA; enzyme activity, inhibitor; 1 µM, 20 min): 7%
COC(=O)CN=c1scc(-c2ccccc2)n1-c1ccc(Cl)cc1 — inhibition (LDHA; enzyme activity, inhibitor, fluorescence; 100 µM, pH 7.2): 41%
O=C(Nc1ccc(C(F)(F)F)cc1)c1cc(Cl)ccc1O — inhibition (MAOA; enzyme activity, inhibitor; 1 µM, 20 min): 82%
Cc1ccc(Nc2nccc(N(C)c3ccc4c(C)n(C)nc4c3)n2)cc1S(N)(=O)=O — inhibition (Rps6ka1; enzyme activity, inhibitor; 0.3 µM): 27%
O=C(Nc1ccc([N+](=O)[O-])cc1Cl)c1ccc2ccccc2c1 — inhibition (MAOA; enzyme activity, inhibitor; 1 µM, 20 min): 11%
CC[C@H](C)[C@H](NC(=O)[C@H](CCC(N)=O)NC(=O)[C@H](CC(C)C)NC(=O)[C@H](CCSC)NC(=O)[C@H](CCCCN)NC(=O)[C@H](CO)NC(=O)[C@H](CO)NC(=O)[C@H](CCSC)NC(=O)[C@H](CC(C)C)NC(=O)[C@H](CC(N)=O)NC(=O)[C@@H](NC(=O)[C@@H](NC(=O)[C@H](CO)NC(=O)[C@H](CC(C)C)NC(=O)[C@H](CS)NC(=O)[C@H](CCCNC(=N)N)NC(=O)[C@H](CC(=O)O)NC(=O)[C@H](Cc1c[nH]c2ccccc12)NC(=O)[C@H](Cc1ccccc1)NC(=O)[C@H](C)NC(=O)[C@H](CCC(=O)O)NC(=O)[C@@H](N)CCCCN)C(C)C)[C@@H](C)CC)C(=O)N[C@@H](CC(N)=O)C(=O)N[C@@H](C)C(=O)O — inhibition (Cyclin-dependent kinase 5, with p25 (CDK5, Homo sapiens, UniProt Q00535); enzyme activity, inhibitor, radiometric; 50 µM): 20%
N=C(NCCCN)NCCCSC[C@H]1O[C@@H](n2cnc3c(NCCCc4ccccc4)ncnc32)[C@H](O)[C@@H]1O — inhibition (PRMT3; enzyme activity, inhibitor, fluorescence; 10 µM): 1.09%
O=C(Nc1cccc(Cl)c1)c1cc(Cl)ccc1O — inhibition (MAOA; enzyme activity, inhibitor; 1 µM, 20 min): 15%
Nc1ncnc2c1ncn2[C@@H]1O[C@H](CSCCNC(=O)NCc2ccccc2)[C@@H](O)[C@H]1O — inhibition (PRMT3; enzyme activity, inhibitor, radiometric; 10 µM): > 95%
COc1cc([N+](=O)[O-])ccc1NC(=O)c1ccc(Cl)cc1 — inhibition (MAOA; enzyme activity, inhibitor; 1 µM, 20 min): 2%
Cc1ccc(-n2nc(C(C)(C)C)cc2NC(=O)Nc2ccc(OCCN3CCOCC3)c3ccccc23)cc1 — inhibition (Tyrosine-protein phosphatase non-receptor type 1 (PTPN1, Homo sapiens, UniProt P18031); enzyme activity, inhibitor; 10 µM): 18%
O=C(c1ccc(Cl)cc1)N(Cc1ccccc1)C1CCCCC1 — inhibition (Oprk1; ligand displacement, radioligand; 10 µM): 82%
N#Cc1cc(Cn2c(N3CCCC3)nc3ccccc32)ccc1F — inhibition (ADRA1A; ligand displacement; 10 µM): -11.7%
CC1=C(C(=O)Nc2ccc([N+](=O)[O-])cc2Cl)Cc2ccccc21 — inhibition (MAOA; enzyme activity, inhibitor; 1 µM, 20 min): -3%
CNC(=O)c1cc(Oc2ccc(NC(=O)Nc3ccc(Cl)c(C(F)(F)F)c3)cc2)ccn1 — inhibition (Rps6ka1; enzyme activity, inhibitor; 10 µM): 19%
COC(=O)CN=c1scc(-c2ccccc2)n1-c1ccccc1 — inhibition (LDHA; enzyme activity, inhibitor, fluorescence; 100 µM, pH 7.2): 33%
Cc1ccc2c(ccn2CCC2CCN(C(=O)OC(C(F)(F)F)C(F)(F)F)CC2)c1 — inhibition (Faah; enzyme activity, inhibitor; 10 µM): 36%
CCCCNC(=N)NCCCSC[C@H]1O[C@@H](n2cnc3c(NCCCc4ccccc4)ncnc32)[C@H](O)[C@@H]1O — inhibition (PRMT3; enzyme activity, inhibitor, fluorescence; 10 µM): 11.1%
CCCNc1nc2ccccc2n1Cc1ccc(Cl)cc1 — inhibition (ADRA1A; ligand displacement; 10 µM): -2.69%
N#Cc1ccc2c(ccn2CCC2CCN(C(=O)OC(C(F)(F)F)C(F)(F)F)CC2)c1 — inhibition (Faah; enzyme activity, inhibitor; 10 µM): 45%
N=C(NCCCO)NCCCSC[C@H]1O[C@@H](n2cnc3c(NCCCc4ccccc4)ncnc32)[C@H](O)[C@@H]1O — inhibition (PRMT3; enzyme activity, inhibitor, fluorescence; 10 µM): 7.1%
O=C1N=C(N2CCCCN2)S/C1=C\c1ccc(F)cc1O — inhibition (Oprk1; ligand displacement, radioligand; 10 µM): 11%
N=C(NCCCSC[C@H]1O[C@@H](n2cnc3c(NCCCc4ccccc4)ncnc32)[C@H](O)[C@@H]1O)NC1CCCCC1 — inhibition (PRMT3; enzyme activity, inhibitor, fluorescence; 10 µM): -5.11%
COc1ccc(CN[C@@H]2C[C@@H](c3ccc(Cl)c(Cl)c3)c3ccccc32)cc1 (relative stereo) — inhibition (GSR; enzyme activity, inhibitor; 25 µM): < 12%
N=C(NCCCSC[C@H]1O[C@@H](n2cnc3c(NCCCc4ccccc4)ncnc32)[C@H](O)[C@@H]1O)NC1CC1 — inhibition (PRMT3; enzyme activity, inhibitor, fluorescence; 10 µM): -8.93%
COC(=O)CN=c1scc(-c2ccccc2)n1-c1ccccc1OC — inhibition (LDHA; enzyme activity, inhibitor, fluorescence; 100 µM, pH 7.2): 48%
N#Cc1ccc(NC(=O)c2ccc(Cl)cc2)cc1 — inhibition (MAOA; enzyme activity, inhibitor; 1 µM, 20 min): 72%
N=C(NCCCSC[C@H]1O[C@@H](n2cnc3c(NCCCc4ccccc4)ncnc32)[C@H](O)[C@@H]1O)NCCCc1ccccc1 — inhibition (PRMT3; enzyme activity, inhibitor, fluorescence; 10 µM): 10.4%
